Test results published in ChEMBL document CHEMBL1133430, “8-Methylureido-4,5-dihydro-4-oxo-10H-imidazo[1,2-a]indeno[1,2-e]pyrazines: highly potent in vivo AMPA antagonists” (Bioorg Med Chem Lett, 2000).

How the values were obtained:
[1] = molecular target: Glutamate receptor ionotropic, AMPA (Rattus norvegicus, UniProt P19490+P19491+P19492+P19493); experiment: The compound was tested for its affinity for Ionotropic glutamate receptor AMPA in in vitro binding assay on rat cortical membrane preparations using [3H]AMPA as ligand
Mus musculus [2] = experiment: Tested in vivo as the dose which protected 50% of the animals from a tonic convulsion (six male CDI mice/dose of compound) after intraperitoneal administration in MES test; type: functional
Method in brief: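 Maximal electroshock (MES) convulsions in male CD1 mice. Compound given ip in 1% Tween-80 in water, 30 min before challenge. Six mice per dose, at least three doses plus a vehicle-alone group. ED50 (mg/kg) is the dose protecting 50% of animals from tonic convulsion.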

Rattus norvegicus = species: Rattus norvegicus; experiment: The compound was tested for its inhibition of currents generated by 50 uM Kainate in Xenopus oocytes injected with rat brain mRNA; type: functional
Method in brief: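 Xenopus oocytes injected with rat brain mRNA; AMPA receptor currents evoked by a submaximal kainate concentration, recorded electrophysiologically. Drug stocks in water or DMSO, diluted into recording medium. IC50 obtained by nonlinear least-squares fit to a sigmoidal equation.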

Mus musculus [3] = experiment: Tested in vivo as the dose which protected 50% of the animals from a tonic convulsion (six male CDI mice/dose of compound) after intraperitoneal administration in DBA test; type: functional
Method in brief: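 Audiogenic seizure test in DBA/2 mice. Compound given ip in 1% Tween-80 in water, 30 min before the sound challenge. Six mice per dose, three doses plus a vehicle-treated group.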

Glutamate NMDA receptor = experiment: In vitro affinity for N-methyl-D-aspartate glutamate receptor 1 using [3H]5,7-dichlorokynurenate([3H]-DCKA) as ligand; type: protein-complex assay
Method in brief: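 Competition binding on rat cerebral cortex membranes at the NMDA receptor glycine site. IC50 is the mean of at least three determinations, each using at least three test concentrations run in triplicate.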

Mus musculus [4] = experiment: Tested in vivo as the dose which protected 50% of the animals from a tonic convulsion (six male CDI mice/dose of compound) after intravenous administration in MES test; type: functional
Method in brief: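 Maximal electroshock (MES) convulsions in male CD1 mice. Compound given iv in saline, 5 min before challenge. Six mice per dose, at least three doses plus a vehicle-alone group. ED50 (mg/kg) is the dose protecting 50% of animals from tonic convulsion.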

Mus musculus [5] = experiment: Tested in vivo as the dose which protected 50% of the animals from a tonic convulsion (six male CDI mice/dose of compound) after subcutaneous administration in MES test; type: functional; conditions: sc
Method in brief: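 Maximal electroshock (MES) convulsions in male CD1 mice. Compound given sc in 1% Tween-80 in water, 30 min before challenge. Six mice per dose, at least three doses plus a vehicle-alone group. ED50 (mg/kg) is the dose protecting 50% of animals from tonic convulsion.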

[6] = Mus musculus, ip, read-out: ED50

| IC50 [1] [nM] | IC50 (Glutamate NMDA receptor) [nM] | SMILES | further results |
| --- | --- | --- | --- |
| 39 | – | CNC(=O)Nc1ccc2c(c1)C(CC(=O)O)c1c-2nc(O)c2nccn12 (stereo in doubt; (-)-3) | ED50 (Mus musculus [2]): 7 mg/kg; IC50 (Rattus norvegicus): 6.7 nM; ED50 (Mus musculus [3]): 4.4 mg/kg |
| 3300 | 5300 | COc1ccc2c(c1)Cc1c-2nc(O)c2nccn12 | – |
| 670 | 8400 | CCOC(=O)Nc1ccc2c(c1)Cc1c-2nc(O)c2nccn12 | – |
| 18 | 100000 | CNC(=O)Nc1ccc2c(c1)Cc1c-2nc(O)c2nccn12 | – |
| – | – | O=c1[nH]c2cc(-n3ccnc3)c([N+](=O)[O-])cc2[nH]c1=O [YM-90K] | ED50 (Mus musculus [4]): 12 mg/kg; ED50 (Mus musculus [2]; ip): 12 mg/kg; IC50 (Rattus norvegicus; Rattus norvegicus): 260 nM; ED50 (Mus musculus [3]; ip): 15 mg/kg |
| 1250 | > 100000 | NC(=O)Nc1ccc2c(c1)Cc1c-2nc(O)c2nccn12 | – |
| 30000 | > 100000 | O=S(=O)(O)c1ccc2c(c1)Cc1c-2nc(O)c2nccn12 | – |
| 3250 | 10000 | CC(=O)Nc1ccc2c(c1)Cc1c-2nc(O)c2nccn12 | – |
| 5600 | 22000 | Nc1ccc2c(c1)Cc1c-2nc(O)c2nccn12 | – |
| 100000 | > 100000 | Oc1nc2c(n3ccnc13)Cc1cc(-n3ccnc3)ccc1-2 | – |
| 16000 | > 100000 | Oc1nc2c(n3ccnc13)Cc1cc(Cl)ccc1-2 | – |
| 17000 | 100000 | Oc1nc2c(n3ccnc13)Cc1c(Cl)cccc1-2 | – |
| 300 | 2300 | CNC(=O)Nc1cccc2c1Cc1c-2nc(O)c2nccn12 | – |
| 86 | 10000 | CCNC(=O)Nc1ccc2c(c1)Cc1c-2nc(O)c2nccn12 | – |
| – | – | Oc1nc2c(n3ccnc13)Cc1ccccc1-2 | ED50 (Mus musculus [2]; ip): 62 mg/kg; Kb (Rattus norvegicus; Rattus norvegicus): 1.8 nM |
| 3000 | 180 | Oc1nc2c(n3ccnc13)Cc1ccc(Cl)cc1-2 | – |
| 900 | 100000 | Oc1nc2c(n3ccnc13)Cc1c(F)cccc1-2 | – |
| 4 | 10000 | CNC(=O)Nc1ccc2c(c1)C(CC(=O)O)c1c-2nc(O)c2nccn12 (single isomer, unassigned; (+)) | ED50 (Mus musculus [2]): 1 mg/kg; IC50 (Rattus norvegicus): 2 nM; ED50 (Mus musculus [3]): 0.9 mg/kg |
| 250 | 7800 | Oc1nc2c(n3ccnc13)Cc1cc(F)ccc1-2 | – |
| 8 | 14000 | CNC(=O)Nc1ccc2c(c1)C(CC(=O)O)c1c-2nc(O)c2nccn12 (racemic) | ED50 (Mus musculus [4]): 1 mg/kg; ED50 (Mus musculus [2]): 1.8 mg/kg; IC50 (Rattus norvegicus): 20 nM; ED50 (Mus musculus [3]): 0.6 mg/kg; ED50 (Mus musculus [5]): 2 mg/kg |
| 30000 | > 100000 | Cc1ccc2c(c1)Cc1c-2nc(O)c2nccn12 | – |
| 37 | 100000 | CN(C)C(=O)Nc1ccc2c(c1)Cc1c-2nc(O)c2nccn12 | – |
| 2000 | > 100000 | Oc1nc2c(n3ccnc13)Cc1cc(Br)ccc1-2 | – |
| > 100000 | 2100 | Cc1ccc2c(c1)-c1nc(O)c3nccn3c1C2 | – |
| 970 | 1000 | Oc1nc2c(n3ccnc13)Cc1ccc(F)cc1-2 | – |

| SMILES | IC50 [1] [nM] | IC50 (Glutamate NMDA receptor) [nM] | further results |
| --- | --- | --- | --- |
| CNC(=O)Nc1ccc2c(c1)/c(=C/C(=O)O)c1c2nc(O)c2nccn21 | 19 | 100000 | ED50 (Mus musculus [4]): 5.6 mg/kg; ED50 (Mus musculus [2]; [6]): 11 mg/kg; IC50 (Rattus norvegicus; Rattus norvegicus): 3 nM; ED50 (Mus musculus [3]; [6]): 1.6 mg/kg |
| O=C(Nc1ccccc1)Nc1ccc2c(c1)Cc1c-2nc(O)c2nccn12 | 620 | > 100000 | – |
| O=C(Nc1ccc2c(c1)Cc1c-2nc(O)c2nccn12)c1ccccc1 | 450 | > 100000 | – |
| O=C(NCc1ccccc1)Nc1ccc2c(c1)Cc1c-2nc(O)c2nccn12 | 110 | 100000 | – |
| O=C(Cc1ccccc1)Nc1ccc2c(c1)Cc1c-2nc(O)c2nccn12 | 180 | 100000 | – |
| O=C(NCCc1ccccc1)Nc1ccc2c(c1)Cc1c-2nc(O)c2nccn12 | 130 | > 100000 | – |
